The text below walks through data of ChEMBL document CHEMBL1909580, “Branched-chain C-cyano pyranonucleosides: synthesis of 3'-C-cyano & 3'-C-cyano-3'-deoxy pyrimidine pyranonucleosides as novel cytotoxic agents” (Eur J Med Chem, 2011).

The structures appear in SMILES notation. pIC50: −log10 of the molar value. Activity calls are given as the source filed them. The rule behind the calls is not given here. Some results are limits rather than exact numbers.

The subject of one assay is Human alphaherpesvirus 1. The assay can be described thus: Antiviral activity against HSV1 infected in human HEL cells assessed as inhibition of virus-induced cytopathicity at 100 uM. Format: functional, organism-based. Summed up: (§1)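 Confluent cell monolayers in microtiter plates were inoculated with 100 CCID50 of virus in the presence of varying test concentrations. 1 CCID50 is the virus dose infecting 50% of cultures. Cytopathicity was scored once it was complete in untreated virus-infected controls.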
A general note: Damage to the host cells serves as the signal in cytopathic effect assays.

The subject of assay [1] is Influenza A virus. The assay can be described thus: Antiviral activity against influenza A virus H1N1 infected in MDCK cells assessed as inhibition of virus-induced cytopathicity at 100 uM. Format: functional, organism-based. An outline of the steps: (§2)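 Confluent cell monolayers were infected with 100 CCID50 of virus (1 CCID50 infects 50% of cultures) in the presence of varying concentrations of test compound. Virus-induced cytopathicity was scored once it was complete in the untreated infected controls.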

A further assay concerns Human respirovirus 3. As to the kind of experiment: Antiviral activity against Parainfluenza 3 virus infected in african green monkey Vero cells assessed as inhibition of virus-induced cytopathicity at 100 uM. Format: functional, organism-based. Summed up:
as §1

Assay [2] has as its system Mammalian orthoreovirus 1. As to the kind of experiment: Antiviral activity against Reovirus1 infected in african green monkey Vero cells assessed as inhibition of virus-induced cytopathicity at 100 uM. Format: functional, organism-based. An outline of the steps:
as §1

The subject of assay [3] is Respiratory syncytial virus. The assay can be described thus: Antiviral activity against RSV infected in human HeLa cells assessed as inhibition of virus-induced cytopathicity at 100 uM. The assay is classed as functional, organism-based. An outline of the steps: as §1
For assay [4], the system named is Coxsackievirus B4. The assay can be described thus: Antiviral activity against Coxsackievirus B4 infected in african green monkey Vero cells assessed as inhibition of virus-induced cytopathicity at 100 uM. The assay is classed as functional, organism-based. An outline of the steps:
as §1

The test system of a further assay is Felid alphaherpesvirus 1. As to the kind of experiment: Antiviral activity against Feline herpesvirus infected in […] cells assessed as inhibition of virus-induced cytopathicity at 100 uM. The assay is classed as functional, organism-based.
The next assay deals with Punta Toro virus. The assay can be described thus: Antiviral activity against Punta Toro virus infected in african green monkey Vero cells assessed as inhibition of virus-induced cytopathicity at 100 uM. Format: functional, organism-based. An outline of the steps:
as §1

Assay [5] relates to Human immunodeficiency virus 2. The assay can be described thus: Antiviral activity against HIV-2 ROD infected in CEM cells assessed as inhibition of virus-induced cytopathicity at 100 uM. Conditions: ISOLATE ROD, CCRF-CEM. Format: functional, organism-based. An outline of the steps: (§3)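 Virus stocks were titrated in CEM cells as CCID50. CEM cells at ~3 × 10^5 cells/ml were infected with ~100 CCID50 and immediately added to wells holding various test concentrations. After 4 days at 37 °C, giant cell formation was scored microscopically.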

In another assay the test system is Vaccinia virus. The assay can be described thus: Antiviral activity against Vaccinia virus infected in human HEL cells assessed as inhibition of virus-induced cytopathicity at 100 uM. Format: functional, organism-based. Conditions: Orthopoxvirus vaccinia. Summed up:
as §2

For a further assay, the system named is Human alphaherpesvirus 2. The assay can be described thus: Antiviral activity against HSV2 infected in human HEL cells assessed as inhibition of virus-induced cytopathicity at 100 uM. Format: functional, organism-based. Summed up:
as §1

In a further assay the test system is CCRF-CEM. The assay can be described thus: Cytostatic activity against human CEM cells. The assay is classed as functional, cell-based. An outline of the steps:
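Uninfected CEM cells were run in parallel with the HIV assay for 4 days at 37 °C. IC50 is the concentration inhibiting cell proliferation by 50%, given as the mean ± S.D. of 2–3 independent experiments.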

In assay [6] the test system is Human immunodeficiency virus 1. The assay can be described thus: Antiviral activity against HIV1 3B infected in CEM cells assessed as inhibition of virus-induced cytopathicity at 100 uM. Conditions: CCRF-CEM. The assay is classed as functional, organism-based. Summed up:
as §3

The next assay concerns Feline coronavirus. The assay can be described thus: Antiviral activity against Feline coronavirus infected in feline CRFK cells assessed as inhibition of virus-induced cytopathicity at 100 uM. The assay is classed as functional, organism-based. Summed up:
as §1

A further assay concerns HeLa. As to the kind of experiment: Cytostatic activity against human HeLa cells. The assay is classed as functional, cell-based. An outline of the steps:
(§4)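 Cell proliferation was measured with the test agents present. IC50 is the concentration giving 50% inhibition of proliferation, given as the mean ± S.D. of 2–3 independent experiments.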

Assay [7] has as its system Vesicular stomatitis virus. The assay can be described thus: Antiviral activity against VSV infected in human HEL cells assessed as inhibition of virus-induced cytopathicity at 100 uM. The assay is classed as functional, organism-based. Summed up:
as §2

In assay [8] the test system is Influenza A virus. The assay can be described thus: Antiviral activity against influenza A virus H3N2 infected in MDCK cells assessed as inhibition of virus-induced cytopathicity at 100 uM. Format: functional, organism-based. Summed up: as §2
The subject of the next assay is L1210. As to the kind of experiment: Cytostatic activity against mouse L1210 cells. Format: functional, cell-based. Summed up:
as §4

In another assay the test system is Influenza B virus. As to the kind of experiment: Antiviral activity against influenza B virus infected in MDCK cells assessed as inhibition of virus-induced cytopathicity at 100 uM. Format: functional, organism-based. An outline of the steps:
as §2

The test system of assay [9] is Coxsackievirus B4. As to the kind of experiment: Antiviral activity against Coxsackievirus B4 infected in human HeLa cells assessed as inhibition of virus-induced cytopathicity at 100 uM. Format: functional, organism-based. Summed up:
as §1

In assay [10] the test system is Vesicular stomatitis virus. The assay can be described thus: Antiviral activity against VSV infected in human HeLa cells assessed as inhibition of virus-induced cytopathicity at 100 uM. The assay is classed as functional, organism-based. Summed up:
as §2

With `N#C[C@]1(O)[C@H](O)[C@@H](CO)O[C@@H](n2cc(F)c(O)nc2=O)[C@@H]1O`, the inhibition entry (with Human alphaherpesvirus 1; in the assay on Influenza A virus [1]; in the assay with Human respirovirus 3; in assay [2]; in assay [3]; in the assay with Coxsackievirus B4 [4]) was “inactive” throughout. For the same compound, the inhibition result (in the assay with Felid alphaherpesvirus 1; in the assay with Punta Toro virus; in assay [5]; in the assay on Vaccinia virus; in the assay with Human alphaherpesvirus 2; in assay [6]) was “inactive” each time. Moreover, the inhibition result (with Feline coronavirus; in assay [7]; with Influenza A virus [8]; with Influenza B virus; in the assay on Coxsackievirus B4 [9]; in assay [10]) was “inactive” throughout. The negative-log IC50 (pIC50) in the assay on CCRF-CEM was 4.49; with HeLa, 5.35; with L1210 it was 5.72.

Regarding `Cc1cn([C@@H]2O[C@H](CO)[C@@H](O)[C@@H](C#N)[C@H]2O)c(=O)nc1O`, the inhibition result (in the assay with Human alphaherpesvirus 1; in the assay with Influenza A virus [1]; in the assay with Human respirovirus 3; in assay [2]; in assay [3]; with Coxsackievirus B4 [4]) was “inactive” each time. Moreover, the inhibition entry (in the assay on Felid alphaherpesvirus 1; in the assay with Punta Toro virus; in assay [5]; in the assay on Vaccinia virus; with Human alphaherpesvirus 2; in assay [6]) was “inactive” in each case. Further, the inhibition entry (with Feline coronavirus; in assay [7]; in the assay on Influenza A virus [8]; in the assay on Influenza B virus; in the assay on Coxsackievirus B4 [9]; in assay [10]) was “inactive” throughout. In addition, the negative logarithm of the IC50 (pIC50) in the assay on CCRF-CEM, in the assay with HeLa and with L1210 was less than 3.12 in each case.

Consider `O=c1[nH]cc(F)c(=O)[nH]1` [FLUOROURACIL], for which the pIC50 is 4.74 in the assay on CCRF-CEM, 6.27 in the assay with HeLa and 6.31 in the assay on L1210.

Consider `N#C[C@]1(O)[C@H](O)[C@@H](CO)O[C@@H](n2ccc(N)nc2=O)[C@@H]1O`, for which the inhibition result (with Human alphaherpesvirus 1; in the assay with Influenza A virus [1]; in the assay on Human respirovirus 3; in assay [2]; in assay [3]; in the assay with Coxsackievirus B4 [4]) was “inactive” in each case. The inhibition result (in the assay on Felid alphaherpesvirus 1; in the assay on Punta Toro virus; in [5]; with Vaccinia virus; in the assay with Human alphaherpesvirus 2; in assay [6]) was “inactive” each time. The inhibition entry (in the assay with Feline coronavirus; in assay [7]; in the assay on Influenza A virus [8]; in the assay on Influenza B virus; with Coxsackievirus B4 [9]; in assay [10]) was “inactive” each time. Also, the pIC50 is less than 3.30 in the assay with CCRF-CEM, 3.42 in the assay with HeLa and 3.83 in the assay on L1210.

For `N#C[C@H]1[C@@H](O)[C@H](n2cc(F)c(O)nc2=O)O[C@H](CO)[C@H]1O`, the inhibition entry (in the assay with Human alphaherpesvirus 1; with Influenza A virus [1]; in the assay with Human respirovirus 3; in [2]; in [3]; in the assay with Coxsackievirus B4 [4]) was “inactive” each time. The inhibition entry (in the assay with Felid alphaherpesvirus 1; in the assay with Punta Toro virus; in assay [5]; in the assay with Vaccinia virus; with Human alphaherpesvirus 2; in [6]) was “inactive” throughout. Further, the inhibition entry (with Feline coronavirus; in [7]; in the assay on Influenza A virus [8]; with Influenza B virus; with Coxsackievirus B4 [9]; in [10]) was “inactive” each time. Moreover, the pIC50 in the assay with CCRF-CEM is less than 3.30; in the assay with HeLa, 3.09; with L1210 it was 3.26.

For `N#C[C@]1(O)[C@H](O)[C@@H](CO)O[C@@H](n2ccc(O)nc2=O)[C@@H]1O`, the inhibition entry (with Human alphaherpesvirus 1; with Influenza A virus [1]; in the assay on Human respirovirus 3; in assay [2]; in assay [3]; in the assay with Coxsackievirus B4 [4]) was “inactive” in each case. Moreover, the inhibition entry (in the assay with Felid alphaherpesvirus 1; with Punta Toro virus; in [5]; in the assay on Vaccinia virus; in the assay with Human alphaherpesvirus 2; in [6]) was “inactive” throughout. Besides, the inhibition result (in the assay on Feline coronavirus; in assay [7]; in the assay with Influenza A virus [8]; in the assay with Influenza B virus; in the assay on Coxsackievirus B4 [9]; in [10]) was “inactive” in each case. Besides, the negative logarithm of the IC50 (pIC50) was less than 3.30 in the assay with CCRF-CEM, less than 3.30 in the assay on HeLa and 3.38 with L1210.

On to `N#C[C@H]1[C@@H](O)[C@H](n2ccc(O)nc2=O)O[C@H](CO)[C@H]1O`, for which the inhibition entry (in the assay with Human alphaherpesvirus 1; in the assay with Influenza A virus [1]; in the assay with Human respirovirus 3; in assay [2]; in assay [3]; in the assay on Coxsackievirus B4 [4]) was “inactive” in each case. Moreover, the inhibition entry (with Felid alphaherpesvirus 1; with Punta Toro virus; in assay [5]; in the assay on Vaccinia virus; with Human alphaherpesvirus 2; in assay [6]) was “inactive” in each case. The inhibition entry (in the assay on Feline coronavirus; in assay [7]; in the assay with Influenza A virus [8]; in the assay on Influenza B virus; in the assay on Coxsackievirus B4 [9]; in assay [10]) was “inactive” in each case. In addition, the figures for the pIC50 with CCRF-CEM, in the assay on HeLa and in the assay with L1210 were less than 3.30, 3.09 and less than 3.30, respectively.

Turning to `N#C[C@H]1[C@@H](O)[C@H](n2ccc(N)nc2=O)O[C@H](CO)[C@H]1O`, the inhibition result (in the assay on Human alphaherpesvirus 1; in the assay with Influenza A virus [1]; in the assay with Human respirovirus 3; in [2]; in assay [3]; in the assay with Coxsackievirus B4 [4]) was “inactive” each time. Moreover, the inhibition result (in the assay on Felid alphaherpesvirus 1; with Punta Toro virus; in assay [5]; with Vaccinia virus; in the assay with Human alphaherpesvirus 2; in assay [6]) was “inactive” throughout. Also, the inhibition result (with Feline coronavirus; in assay [7]; with Influenza A virus [8]; in the assay on Influenza B virus; in the assay on Coxsackievirus B4 [9]; in [10]) was “inactive” in each case. Further, the pIC50 with CCRF-CEM, in the assay on HeLa and with L1210 was less than 3.12 throughout.

As usually defined, the pIC50 is −log10 of the IC50, conventionally taken in molar units.
